These results are taken from ChEMBL document CHEMBL3603808, “Discovery and structure of a new inhibitor scaffold of the autophagy initiating kinase ULK1” (Bioorg Med Chem, 2015).

In experiment [1] the target is T1, Serine/threonine-protein kinase ULK1 (Homo sapiens, UniProt O75385).
T1 sequence (O75385 whole entry): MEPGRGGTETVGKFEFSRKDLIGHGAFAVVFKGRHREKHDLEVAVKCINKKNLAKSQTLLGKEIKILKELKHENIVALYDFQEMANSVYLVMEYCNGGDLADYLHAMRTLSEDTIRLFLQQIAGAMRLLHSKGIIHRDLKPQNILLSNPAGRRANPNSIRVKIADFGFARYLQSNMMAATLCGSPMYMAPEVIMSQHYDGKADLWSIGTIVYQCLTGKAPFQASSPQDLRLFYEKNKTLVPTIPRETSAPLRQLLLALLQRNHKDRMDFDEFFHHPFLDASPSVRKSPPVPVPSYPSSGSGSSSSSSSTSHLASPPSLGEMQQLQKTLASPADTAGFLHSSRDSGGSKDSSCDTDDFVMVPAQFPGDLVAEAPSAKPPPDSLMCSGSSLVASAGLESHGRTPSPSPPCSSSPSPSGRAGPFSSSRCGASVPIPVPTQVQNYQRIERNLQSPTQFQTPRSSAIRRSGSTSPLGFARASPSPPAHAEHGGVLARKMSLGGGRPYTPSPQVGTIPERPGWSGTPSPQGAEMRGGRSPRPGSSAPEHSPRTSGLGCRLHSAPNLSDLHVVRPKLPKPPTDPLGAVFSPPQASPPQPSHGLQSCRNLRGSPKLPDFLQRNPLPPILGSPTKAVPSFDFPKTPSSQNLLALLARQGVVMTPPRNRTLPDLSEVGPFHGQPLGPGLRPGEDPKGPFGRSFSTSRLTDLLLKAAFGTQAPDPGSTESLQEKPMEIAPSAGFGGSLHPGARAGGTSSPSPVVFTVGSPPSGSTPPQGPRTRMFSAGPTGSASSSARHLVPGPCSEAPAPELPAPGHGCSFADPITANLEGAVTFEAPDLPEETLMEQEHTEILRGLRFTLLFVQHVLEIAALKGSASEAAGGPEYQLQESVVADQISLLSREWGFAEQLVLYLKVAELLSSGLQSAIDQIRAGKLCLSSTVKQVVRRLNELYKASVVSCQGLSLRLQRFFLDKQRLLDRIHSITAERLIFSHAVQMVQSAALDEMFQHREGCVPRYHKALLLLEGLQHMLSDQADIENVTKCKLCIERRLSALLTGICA
Nature of the experiment: Inhibition of SUMO-tagged ULK1 (unknown origin) kinase domain expressed in KRX cells using [32P]-gamma-ATP and myelin basic protein substrate incubated for 7 mins. Type of experiment: cell-based. The gist of the method:
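Enzyme at 5 nM with 50 µM cold ATP, 0.05 µCi/µl 32P-γ-ATP and 20 µM myelin basic protein as substrate. Reactions were spotted onto nitrocellulose, washed three times in 1% phosphoric acid, dried and imaged by phosphorimager. IC50 from curve fitting; duplicate.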

Experiment [2] addresses Tyrosine-protein kinase JAK2 (Homo sapiens) (UniProt O60674). Nature of the experiment: Inhibition of JAK2 (unknown origin) at 2 uM by radioactive filter-binding assay. The gist of the method:
(§1)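 Panel profiling of one compound against 50 kinases, carried out in duplicate at the International Centre for Protein Kinase Profiling. Radioactive filter-binding format.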

Experiment [3] addresses Casein kinase I isoform delta (Homo sapiens) (UniProt P48730). The experiment is described as follows: Inhibition of CK1delta (unknown origin) at 250 nM by radioactive filter-binding assay. Summed up: as §1
For experiment [4], the target named is Serine/threonine-protein kinase PAK 4 (Homo sapiens) (UniProt O96013). The experiment is described as follows: Inhibition of PAK4 (unknown origin) at 250 nM by radioactive filter-binding assay. The gist of the method: as §1
The target of experiment [5] is MAP/microtubule affinity-regulating kinase 3 (Homo sapiens) (UniProt P27448). Nature of the experiment: Inhibition of MARK3 (unknown origin) at 250 nM by radioactive filter-binding assay. The gist of the method:
as §1

Sequence of Casein kinase I isoform delta (Homo sapiens) (P48730 whole entry, looked up, canonical isoform): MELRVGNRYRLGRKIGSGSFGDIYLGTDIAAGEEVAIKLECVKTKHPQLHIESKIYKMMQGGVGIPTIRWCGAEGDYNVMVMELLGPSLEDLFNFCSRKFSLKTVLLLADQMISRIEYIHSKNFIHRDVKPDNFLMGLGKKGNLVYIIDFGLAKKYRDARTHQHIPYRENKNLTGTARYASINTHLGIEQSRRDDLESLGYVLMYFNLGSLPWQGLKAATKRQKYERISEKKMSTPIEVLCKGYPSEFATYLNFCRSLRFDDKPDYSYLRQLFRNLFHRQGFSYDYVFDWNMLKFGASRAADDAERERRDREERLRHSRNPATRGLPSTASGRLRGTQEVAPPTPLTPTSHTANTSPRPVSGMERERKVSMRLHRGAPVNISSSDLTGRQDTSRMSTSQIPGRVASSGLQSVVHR
Sequence of MAP/microtubule affinity-regulating kinase 3 (Homo sapiens) (P27448 whole entry, looked up): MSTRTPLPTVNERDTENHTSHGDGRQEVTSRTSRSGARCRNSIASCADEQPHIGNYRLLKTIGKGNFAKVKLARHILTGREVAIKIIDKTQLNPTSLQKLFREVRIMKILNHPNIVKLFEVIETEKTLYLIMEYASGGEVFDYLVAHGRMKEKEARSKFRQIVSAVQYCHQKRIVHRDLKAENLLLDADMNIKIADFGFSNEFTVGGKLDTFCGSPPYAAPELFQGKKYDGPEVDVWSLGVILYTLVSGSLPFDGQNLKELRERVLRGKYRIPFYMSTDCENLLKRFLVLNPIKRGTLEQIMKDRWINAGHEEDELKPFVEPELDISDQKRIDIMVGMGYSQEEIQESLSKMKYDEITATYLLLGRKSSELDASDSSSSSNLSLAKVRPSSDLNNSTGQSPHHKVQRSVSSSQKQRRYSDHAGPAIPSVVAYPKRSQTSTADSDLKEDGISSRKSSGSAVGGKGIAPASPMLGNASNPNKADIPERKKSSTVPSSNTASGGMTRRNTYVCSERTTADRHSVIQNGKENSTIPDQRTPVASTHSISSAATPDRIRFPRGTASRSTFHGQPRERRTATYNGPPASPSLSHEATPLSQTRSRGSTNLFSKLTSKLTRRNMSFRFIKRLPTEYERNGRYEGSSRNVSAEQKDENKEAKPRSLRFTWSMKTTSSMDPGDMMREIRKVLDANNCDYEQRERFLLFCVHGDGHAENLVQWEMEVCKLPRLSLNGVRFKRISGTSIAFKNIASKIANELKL
Sequence of Tyrosine-protein kinase JAK2 (Homo sapiens) (O60674 whole entry): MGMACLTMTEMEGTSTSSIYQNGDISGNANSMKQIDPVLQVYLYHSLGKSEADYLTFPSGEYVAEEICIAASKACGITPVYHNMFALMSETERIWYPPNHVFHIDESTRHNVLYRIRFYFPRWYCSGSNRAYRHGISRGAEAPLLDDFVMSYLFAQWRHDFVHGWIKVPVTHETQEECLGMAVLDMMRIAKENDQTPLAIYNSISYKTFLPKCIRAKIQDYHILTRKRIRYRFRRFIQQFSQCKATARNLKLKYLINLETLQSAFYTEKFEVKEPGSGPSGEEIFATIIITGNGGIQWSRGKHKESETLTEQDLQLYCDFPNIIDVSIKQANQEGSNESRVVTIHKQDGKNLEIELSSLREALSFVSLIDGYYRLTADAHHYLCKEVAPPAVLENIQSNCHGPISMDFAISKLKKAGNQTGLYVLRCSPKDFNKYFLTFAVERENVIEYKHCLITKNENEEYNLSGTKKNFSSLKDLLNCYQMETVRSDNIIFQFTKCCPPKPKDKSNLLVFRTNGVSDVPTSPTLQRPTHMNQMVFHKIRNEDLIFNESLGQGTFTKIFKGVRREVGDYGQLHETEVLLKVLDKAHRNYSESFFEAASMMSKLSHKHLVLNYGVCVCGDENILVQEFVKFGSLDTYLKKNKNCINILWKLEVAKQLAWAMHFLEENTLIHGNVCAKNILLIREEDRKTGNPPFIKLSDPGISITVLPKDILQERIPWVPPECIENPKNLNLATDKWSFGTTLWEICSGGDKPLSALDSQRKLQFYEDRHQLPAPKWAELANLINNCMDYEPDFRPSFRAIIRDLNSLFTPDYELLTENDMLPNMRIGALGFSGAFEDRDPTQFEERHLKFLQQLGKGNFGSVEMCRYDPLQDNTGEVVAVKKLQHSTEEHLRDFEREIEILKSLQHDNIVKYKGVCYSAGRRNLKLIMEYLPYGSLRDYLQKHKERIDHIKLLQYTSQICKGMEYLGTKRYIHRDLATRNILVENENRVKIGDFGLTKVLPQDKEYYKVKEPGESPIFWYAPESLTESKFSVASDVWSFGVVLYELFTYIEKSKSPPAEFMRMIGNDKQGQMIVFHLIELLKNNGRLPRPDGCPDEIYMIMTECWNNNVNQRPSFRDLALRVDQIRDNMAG
Sequence of Serine/threonine-protein kinase PAK 4 (Homo sapiens) (O96013 whole entry, looked up): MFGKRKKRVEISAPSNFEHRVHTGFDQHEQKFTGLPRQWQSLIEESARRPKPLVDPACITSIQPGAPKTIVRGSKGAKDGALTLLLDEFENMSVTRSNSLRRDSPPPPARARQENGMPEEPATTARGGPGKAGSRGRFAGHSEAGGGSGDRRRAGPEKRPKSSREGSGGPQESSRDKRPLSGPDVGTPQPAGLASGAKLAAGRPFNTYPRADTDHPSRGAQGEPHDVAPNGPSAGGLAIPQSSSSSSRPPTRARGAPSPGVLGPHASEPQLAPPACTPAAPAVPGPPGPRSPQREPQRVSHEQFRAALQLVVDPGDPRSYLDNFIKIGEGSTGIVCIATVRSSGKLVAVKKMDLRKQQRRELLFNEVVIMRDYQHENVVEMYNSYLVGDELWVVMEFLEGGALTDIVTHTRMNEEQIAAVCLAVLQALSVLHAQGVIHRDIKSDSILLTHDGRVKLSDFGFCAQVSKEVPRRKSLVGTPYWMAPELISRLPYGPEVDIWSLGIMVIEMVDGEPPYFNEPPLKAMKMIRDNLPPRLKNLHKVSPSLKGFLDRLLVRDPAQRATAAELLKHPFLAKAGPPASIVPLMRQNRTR

In turn, `NCCCNc1nc(Nc2cccc(NC(=O)N3CCCC3)c2)ncc1I` had an IC50 in experiment [1] of 120 nM. Also, the inhibition in experiment [2] is greater than 80%.

`c1ccc2c(Nc3cc(C4CCC4)[nH]n3)nc(Nc3ccc4[nH]cnc4c3)nc2c1`: the inhibition in experiment [3], in experiment [4] and in experiment [5] was greater than 80% in each case.
